Experimental data from different studies.
Protocols differ between the studies behind these lines.
Organism: Plasmodium falciparum
Effect on: parasite growth

| SMILES | assay | test system | conditions | IC50 |
| --- | --- | --- | --- | --- |
| CCN(CC)CCCC(C)Nc1ccnc2cc(Cl)ccc12 (stereo not shown) | – | – | 72 h, blood stage | 28.2 nM |
| Cc1ccc(N(CC2=NCCN2)c2cccc(O)c2)cc1 | – | NF54 | blood stage | 36600 nM |
| N=C(CC(O)c1nc2ccccc2c2ccc(Cl)cc12)Nc1ccc(F)cc1 (stereo not shown) | ELISA | 3D7 | 72 h, blood stage | 18.7 nM |
| CCCCCCCCNC(C)C(O)c1ccc(SC(C)C)cc1 (stereo not shown) | SYBR Green | 3D7 | blood stage | 807 nM |
| COC1=CC(c2ccc[nH]2)=N/C1=C\c1[nH]c(Cc2ccc(OC(F)(F)F)cc2)cc1Cc1ccc(OC(F)(F)F)cc1 | SYBR Green | D6 | 72 h, blood stage | 25.2 nM |
| CO[C@H]1C[C@H](O[C@@H]2/C(C)=C/C[C@@H]3C[C@@H](C[C@]4(CC[C@H](C)[C@@H](C5CCCCC5)O4)O3)OC(=O)[C@@H]3C=C(C)/C(=N/O)[C@H]4OC/C(=C\C=C\[C@@H]2C)[C@]43O)O[C@@H](C)[C@@H]1O | SYBR Green | 3D7 | blood stage | 553 nM |
| N=C(CC(O)c1nc2ccccc2c2ccccc12)Nc1ccc(F)cc1 (stereo not shown) | ELISA | 3D7 | 72 h, blood stage | 123 nM |
| CCN(CC)CCCC(C)Nc1ccnc2cc(Cl)ccc12 (stereo not shown) | – | NF54 | blood stage | 11.7 nM |
| O=C1C(O)=C([C@H]2CC[C@H](c3ccc(Cl)cc3)CC2)C(=O)c2ccccc21 | SYBR Green | D6 | 72 h, blood stage | 0.106 nM |
| CN(Cc1cnc2nc(N)nc(N)c2n1)c1ccc(C(=O)N[C@@H](CCC(=O)O)C(=O)O)cc1 | – | NF54 | blood stage | 51.5 nM |
| N=C(CC(O)c1nc2cc(F)ccc2c2ccc(F)cc12)Nc1ccc(F)cc1 (stereo not shown) | ELISA | DD2 | 72 h, drug-resistant strain, blood stage | 936 nM |
| COC1=C(OC)/C(=C/c2[nH]c(Cc3ccc(Cl)cc3)cc2Cc2ccc(Cl)cc2)N=C1c1ccc[nH]1 | SYBR Green | D6 | 72 h, blood stage | > 2500 nM |
| CC(C)(C)CC(C)(C)c1ccc(O)c(Cc2ccc(Cl)cc2Cl)c1 | – | NF54 | blood stage | 16300 nM |
| CC1=C(C)/C(=C/c2cc(Cc3ccc(Cl)cc3)c(C)[nH]2)N=C1c1ccc[nH]1 | SYBR Green | D6 | 72 h, blood stage | 602 nM |
| Cc1ccc(N(c2ccc(NC(=O)CN(C)c3ccccc3N3CCCC3=O)cc2)C(C)C)cc1 | SYBR Green | DD2 | blood stage | 2.74 nM |
| CCC1=C(CC)/C(=C/c2[nH]c(Cc3ccc(Cl)cc3)cc2Cc2ccc(Cl)cc2)N=C1c1ccc[nH]1 | SYBR Green | D6 | 72 h, blood stage | 79.6 nM |
| N=C(CC(O)c1cc2cccnc2c2cccnc12)Nc1ccc(F)cc1 (stereo not shown) | ELISA | 3D7 | 72 h, blood stage | 3200 nM |
| COc1ccc2cc1Oc1ccc(cc1)C[C@H]1c3c(cc4c(c3Oc3cc5c(cc3OC)CCN(C)[C@@H]5C2)OCO4)CCN1C | SYBR Green | 3D7 | blood stage | 664 nM |
| N=C(CC(O)c1nc2ccccc2c2ccc(Br)cc12)Nc1ccc(F)cc1 (stereo not shown) | ELISA | DD2 | 72 h, drug-resistant strain, blood stage | 46.3 nM |
| CC1=C(C)/C(=C/c2[nH]c(Cc3ccc(OC(F)(F)F)cc3)cc2Cc2ccc(OC(F)(F)F)cc2)N=C1c1ccc[nH]1 | SYBR Green | D6 | 72 h, blood stage | 1300 nM |
| CCN(CC)CCCC(C)Nc1ccnc2cc(Cl)ccc12 (stereo not shown) | ELISA | 3D7 | 72 h, blood stage | 3.3 nM |
| CC[C@H](CC[C@@H](C)[C@H]1CC[C@H]2[C@@H]3CC=C4C[C@@H](O)CC[C@]4(C)[C@H]3CC[C@]12C)C(C)C | SYBR Green | 3D7 | 48 h, blood stage | 9.29 µg/mL |
